Source: PubChem BioAssay AID651830 (Vanderbilt Specialized Chemistry Center, 2012)
Activity calls are given as the source filed them.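 Rule for the calls: active = inhibition above 50% in the panel binding assay; inactive = inhibition of 50% or less.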

Assay: off-target binding across receptor panel, profiling panel, selectivity assay for mGlu3 NAM project, biochemical, Eurofins PanLabs, radioligand binding (AID 651830)
Conditions: at 10 µM, stronger effect = higher value
Outline: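 Probe or stimulus: Radioligand selective for each panel target | Measured by: Radioligand displacement measurement in binding assay | Measure: % inhibition of radioligand binding | Controls: Reference standards in each assay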

With `COc1ccc(C#Cc2ccc(C(=O)N3CCC[C@@H](O)C3)c(F)c2)cc1` the inhibition was 74% (active), the inhibition (measured here: 5-HT1A binding) was 71% and the inhibition (measured here: 5-HT2B binding) was -12%. It also gave an inhibition (measured here: N-type calcium channel binding) of 22%, an inhibition (measured here: P2X binding) of 31% and an inhibition (measured here: adenosine A3 binding) of 45%. The inhibition (measured here: alpha1D adrenergic binding) was 20%, the inhibition (measured here: dopamine D3 binding) was 24% and the inhibition (measured here: hERG binding) was 28%. It also gave an inhibition (measured here: kainate receptor binding) of 19%, an inhibition (measured here: norepinephrine transporter binding) of 25% and an inhibition (measured here: serotonin transporter binding) of -1%. The inhibition (measured here: sigma1 binding) was 33%.
